Assays:
Assay type in all cases: cell-based
[1] = target: T1, Nuclear receptor ROR-gamma (Homo sapiens) (UniProt P51449); experiment: Inverse agonist activity at human ROR-gamma1 transfected in HEK293 cells at 10 uM after 16 hrs by luciferase reporter gene assay relative to control
T1 sequence (whole entry): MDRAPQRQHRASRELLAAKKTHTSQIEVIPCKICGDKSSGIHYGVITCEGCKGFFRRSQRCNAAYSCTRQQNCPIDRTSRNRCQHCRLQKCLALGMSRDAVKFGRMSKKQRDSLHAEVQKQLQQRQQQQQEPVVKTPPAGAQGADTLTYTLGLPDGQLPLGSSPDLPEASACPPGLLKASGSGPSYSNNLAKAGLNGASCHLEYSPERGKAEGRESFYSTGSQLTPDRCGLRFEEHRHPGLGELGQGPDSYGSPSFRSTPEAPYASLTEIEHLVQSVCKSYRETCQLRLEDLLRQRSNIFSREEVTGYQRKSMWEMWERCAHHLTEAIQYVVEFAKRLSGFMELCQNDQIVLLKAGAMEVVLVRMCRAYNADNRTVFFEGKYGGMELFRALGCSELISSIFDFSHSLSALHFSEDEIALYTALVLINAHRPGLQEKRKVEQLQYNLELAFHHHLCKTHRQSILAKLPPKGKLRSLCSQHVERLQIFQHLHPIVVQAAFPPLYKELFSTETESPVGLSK
Procedure, shortened: (§1)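 HEK293 cells grown in DMEM with 5% FBS plus penicillin/streptomycin, 37 °C, 5% CO2, seeded at 20% confluence 24 h before transfection. Calcium phosphate cotransfection per well: 150 ng receptor expression plasmid, 500 ng luciferase reporter, 10 ng β-galactosidase vector. After 8 h, compound at 10 µM or DMSO for 16 h. Luciferase normalized to β-galactosidase, inhibition expressed as percent of control, transfections in triplicate.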

[2] = target: T2, Nuclear receptor ROR-beta (Homo sapiens) (UniProt Q92753); experiment: Inverse agonist activity at human ROR-beta1 transfected in HEK293 cells at 10 uM after 16 hrs by luciferase reporter gene assay relative to control; procedure, shortened: as §1
T2 sequence (whole entry): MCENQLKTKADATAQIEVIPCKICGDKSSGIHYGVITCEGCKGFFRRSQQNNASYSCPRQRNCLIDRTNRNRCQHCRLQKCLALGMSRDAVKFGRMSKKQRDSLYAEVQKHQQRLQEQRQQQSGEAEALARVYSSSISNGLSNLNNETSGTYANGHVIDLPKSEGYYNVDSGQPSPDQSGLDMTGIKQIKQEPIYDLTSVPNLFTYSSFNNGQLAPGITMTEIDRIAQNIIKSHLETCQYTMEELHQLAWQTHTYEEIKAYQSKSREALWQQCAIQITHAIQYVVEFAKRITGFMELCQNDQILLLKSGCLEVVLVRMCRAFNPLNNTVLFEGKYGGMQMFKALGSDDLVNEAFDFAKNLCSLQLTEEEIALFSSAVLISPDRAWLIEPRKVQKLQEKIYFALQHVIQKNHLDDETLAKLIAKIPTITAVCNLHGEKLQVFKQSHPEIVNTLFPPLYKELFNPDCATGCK

[3] = target: T3, Nuclear receptor ROR-gamma (Homo sapiens, UniProt P51449); experiment: Inverse agonist activity at human ROR-gamma1 transfected in HEK293 cells after 16 hrs by luciferase reporter gene assay
T3 sequence (P51449 whole entry): T1 sequence (whole entry)

[4] = target: T4, Nuclear receptor ROR-beta (Homo sapiens, UniProt Q92753); experiment: Inverse agonist activity at human ROR-beta1 transfected in HEK293 cells after 16 hrs by luciferase reporter gene assay
T4 sequence (Q92753 whole entry): T2 sequence (whole entry)

[5] = target: T5, Nuclear receptor ROR-alpha (Homo sapiens, UniProt P35398); experiment: Inverse agonist activity at human ROR-alpha1 transfected in HEK293 cells after 16 hrs by luciferase reporter gene assay
T5 sequence (P35398 whole entry): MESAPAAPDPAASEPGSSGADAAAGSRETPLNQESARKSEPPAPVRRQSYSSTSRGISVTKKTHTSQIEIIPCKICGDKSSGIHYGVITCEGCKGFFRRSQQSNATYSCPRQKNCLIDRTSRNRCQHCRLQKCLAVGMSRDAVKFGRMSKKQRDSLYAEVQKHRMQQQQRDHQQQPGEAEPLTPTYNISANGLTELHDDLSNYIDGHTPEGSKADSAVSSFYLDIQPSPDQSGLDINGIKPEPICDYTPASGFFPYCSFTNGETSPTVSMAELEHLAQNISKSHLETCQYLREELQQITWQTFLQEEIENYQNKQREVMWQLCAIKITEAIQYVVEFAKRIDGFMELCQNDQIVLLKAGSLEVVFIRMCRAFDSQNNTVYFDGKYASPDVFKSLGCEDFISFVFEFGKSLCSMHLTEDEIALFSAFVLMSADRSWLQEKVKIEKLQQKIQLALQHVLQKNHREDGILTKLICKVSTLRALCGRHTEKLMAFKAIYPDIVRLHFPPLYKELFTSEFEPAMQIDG

SMILES	inhibition [1]	inhibition [2]	IC50 [3]	IC50 [4]	IC50 [5]
CC[Si]1(CC)c2ccccc2-c2cc(C(O)(C(F)(F)F)C(F)(F)F)ccc21	–	28%	4.2 µM	–	–
CCCC[Si]1(CCCC)c2ccccc2-c2cc(C(C)O)ccc21 (stereo unspecified)	< 5%	< 5%	–	–	–
CCCCn1c(=O)c2ccccc2c2cc(C(O)(C(F)(F)F)C(F)(F)F)ccc21	–	–	4.7 µM	5.7 µM	7.2 µM
C[Si]1(C)c2ccccc2-c2cc(C(O)(C(F)(F)F)C(F)(F)F)ccc21	–	40%	–	–	–

Other lines, results leading:

inhibition [1]	inhibition [2]	IC50 [3]	IC50 [4]	IC50 [5]	SMILES
18%	< 5%	–	–	–	CCCC[Si]1(CCCC)c2ccccc2-c2cc(CC)ccc21
37%	29%	–	–	–	CCCCn1c(=O)c2ccccc2c2cc(CC)ccc21
13%	< 5%	–	–	–	CCCC[Si]1(CCCC)c2ccccc2-c2ccccc21
< 5%	< 5%	–	–	–	CCCC[Si]1(CCCC)c2ccccc2-c2cc(C(C)=O)ccc21

Reference: ChEMBL document CHEMBL3585299, “Design and synthesis of novel ROR inverse agonists with a dibenzosilole scaffold as a hydrophobic core structure” (Bioorg Med Chem, 2015)
